Experimental data gathered from unrelated publications.
Lines come from different studies, so protocols differ.
Target: Tyrosine-protein kinase TXK (TXK, Homo sapiens, UniProt P42681)
Residues used in one study (P42681 1-527): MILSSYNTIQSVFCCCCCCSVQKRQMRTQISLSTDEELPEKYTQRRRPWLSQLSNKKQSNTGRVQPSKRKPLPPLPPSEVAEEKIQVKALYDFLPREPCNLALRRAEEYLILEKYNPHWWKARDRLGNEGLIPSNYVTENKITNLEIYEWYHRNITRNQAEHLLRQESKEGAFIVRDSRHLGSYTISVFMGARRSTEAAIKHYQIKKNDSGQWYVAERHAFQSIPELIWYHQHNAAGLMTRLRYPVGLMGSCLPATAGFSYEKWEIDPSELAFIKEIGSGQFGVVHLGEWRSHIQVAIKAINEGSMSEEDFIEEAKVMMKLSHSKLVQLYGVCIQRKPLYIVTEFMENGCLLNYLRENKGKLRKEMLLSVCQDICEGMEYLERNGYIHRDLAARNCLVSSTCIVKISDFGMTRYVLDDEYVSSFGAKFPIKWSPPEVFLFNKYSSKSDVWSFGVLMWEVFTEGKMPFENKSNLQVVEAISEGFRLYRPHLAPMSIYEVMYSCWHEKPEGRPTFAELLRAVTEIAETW

SMILES	read-out	method	tested at	remaining binding
Cc1cc(-n2nc(Cc3cc(F)cc(C(F)(F)F)c3)nc2C)ccc1C(N)=O	binding	competition with immobilised ligand	1 µM	84%
CN(C)c1nccc(-c2cnc3ncccn23)n1	binding	–	1 µM	98%
COc1cnc(Nc2cccc(S(N)(=O)=O)c2)nc1N1CCN(c2ccccc2)C(=O)C1	binding	competition with immobilised ligand	1 µM	100%
CC1=C(C#N)[C@@H](c2ccc3[nH]nc(C)c3c2)C(C#N)=C(c2ccc(Cl)cc2)N1	binding	competition with immobilised ligand	1 µM	88.1%
Cc1cnc(Nc2ccc(C(=O)N3CCC(N4CCCC4)CC3)cc2)nc1-c1cc2ccccc2s1	binding	competition with immobilised ligand	1 µM	59%
CCS(=O)(=O)c1cc2cc(C[C@@](O)(CC(C)(C)c3ccc(F)cc3C(N)=O)C(F)(F)F)[nH]c2cn1	cell-free assay	competition with immobilised ligand	1 µM	97%
CN(CCCC(F)(F)F)c1nccc(-c2cnn3ncccc23)n1	binding	–	1 µM	87%
CCCOc1ccc([C@@H]2[C@@H](C(=O)O)[C@H](c3ccc4c(c3)OCO4)CN2CC(=O)Nc2c(CC)cccc2CC)cc1	binding	competition with immobilised ligand	1 µM	100%
COc1ncc2cc3ccccc3nc2c1C#N	binding	competition with immobilised ligand	5 µM	93%
Cn1nc(C(F)(F)F)cc1-c1cnc(N2CCc3cc(S(=O)(=O)Nc4c(F)cc(Cl)cc4F)cc(N4CCCC4=O)c32)nc1	binding	competition with immobilised ligand	1 µM	100%
COc1cnc(Nc2cccc(S(N)(=O)=O)c2)nc1N1CCN(c2ccccc2)CC1	binding	competition with immobilised ligand	1 µM	100%
CC1CCCN1c1nccc(-c2cnn3ncccc23)n1 (stereo not shown)	binding	–	1 µM	100%
Cc1nc(N2CC[C@@H](O)C2)ncc1-c1cc(C(F)(F)F)cc2[nH]ncc12	binding	competition with immobilised ligand	1 µM	100%
c1cnn2ncc(-c3ccnc(N4CCC45COC5)n3)c2c1	binding	–	1 µM	100%
c1cncc(-c2cccc(Nc3nccc(NC4CCCCC4)n3)c2)c1	binding	competition with immobilised ligand	10 µM	20%
O=C(c1ccc(Nc2ncc(Cl)c(-c3ccc(Cl)s3)n2)cc1)N1CCC(N2CCCC2)CC1	binding	competition with immobilised ligand	1 µM	80%
C[C@H]1CCN(c2nccc(-c3cnn4ncccc34)n2)C1	binding	–	1 µM	90%
O=C(Nc1c[nH]nc1C(=O)NC1CCNCC1)c1cc(F)cc(F)c1	binding	competition with immobilised ligand	1 µM	100%
N[C@H]1CCN(c2nccc(-c3cnn4ncccc34)n2)C1	binding	–	1 µM	100%
C=CC(=O)N1CCC(C(=O)NCC(=O)N2CCN(c3nc(-c4cnc(N)nc4C(F)F)nc(N4CCOCC4)n3)CC2)CC1	binding	competition with immobilised ligand	1 µM	100%
CN(C)c1nccc(-c2cnn3ncccc23)n1	binding	–	1 µM	100%
O=C(c1ccc(Nc2nccc(-c3cc4ccccc4s3)n2)cc1)N1CCC(N2CCCC2)CC1	binding	competition with immobilised ligand	1 µM	92%
